From PubChem
The list is not random: actives were taken first. Their share in the collection is about 3.7%.
RAM inhibit: inhibitors of the yeast RAM network; S. cerevisiae dse1pr::URA3 reporter, 5-FOA growth OD615, 2 d; analog-sensitive cbk1-as2 kinase mutant strain; inhibition, % at 50 µM; 190,000 tested, 1.8% active;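 active = inhibition above a set limit, 3 SD over mean compound inhibition, cut at about 8.4% in these data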;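 note: 0% = DMSO-only wells with no growth and 100% = 10 µM 1-NA-PP1 full growth; inhibition rescues growth on 5-FOA so higher OD means more RAM inhibition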
Yeast lifespan up: yeast lifespan extension | S. cerevisiae growth with nicotinamide, OD615; deaD strain in restrictive glucose medium | inhibition of the nicotinamide effect, % at 10 µM | 130,000 tested, 0.68% active | AID 775;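 active = inhibition above a set limit, placed 3 SD over the median of all compounds, cut at about 26% in these data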;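 note: 0% = nicotinamide-treated wells and 100% = cells grown without nicotinamide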
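Material: Modified budding yeast, DeaD strain | Medium: Restrictive glucose medium | Probe or stimulus: 1.5 mM nicotinamide | Dosing: Single dose 10 µM compound, 0.25% DMSO | Times: 48 h at 30 °C | Technique: OD615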
Yeast growth inh: yeast BB579 growth reduction in restrictive medium; S. cerevisiae BB579 growth, OD615, 48 h; inhibition, % at 10 µM; 140,000 tested, 0.51% active; AID 804;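 active = inhibition above a set limit, 3 SD over the mean compound inhibition, cut at about 44% in these data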
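System: DeaD yeast strain BB579; buffer or medium: CSMM-D dextrose restrictive medium; technique: OD at 615 nm; schedule: 4 h cell preincubation, 48 h compound exposure, 30 °C humidified; doses: single 10 µM dose; controls: amphotericin B 10 µg/mL, positive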
INS promoter inh: TRM-6 insulin promoter activity inhibition | TRM-6 cells, insulin promoter-eGFP reporter, imaging; reporter expression induced with tamoxifen | inhibition, % at 2 µM | 130,000 tested, 0.9% active | AID 1273;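 active = inhibition above the mean plus 3 SD, with well images judged a real hit on visual review, cut at about 60% in these data, passing the limit was not always enough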
Efa HMGR inh: E. faecalis class II HMG-CoA reductase inhibition | purified E. faecalis HMGR, NADPH absorbance 340 nm kinetic | inhibition, % at 10 µM | 190,000 tested, 0.41% active;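 active = inhibition above a set limit, the median over all tested compounds plus 3 SD, cut at about 9.5% in these data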;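 note: enzyme runs in reverse so mevalonate oxidation gives rising NADPH absorbance; 0% = complete reaction with DMSO and 100% = background rate lacking mevalonate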
RAM efflux-def: restores 5-FOA growth of efflux-deficient yeast | shares compounds with RAM inhibit | S. cerevisiae efflux-deficient reporter strain, 5-FOA growth OD615, 2 days | max inhibition, % | 1,200 tested, under 10 active; call rule not given here;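 note: plate controls were vehicle for no effect and reference inhibitor for full effect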
Active calls of the source: *; nt = no result given.

SMILES	RAM inhibit	Yeast lifespan up	Yeast growth inh	INS promoter inh	Efa HMGR inh	RAM efflux-def
OCCNc1nc(SCc2ccccc2)nc2sc3c(c12)CCC3	11*	-28	-41	9	0	3
Cc1cccc(NC(=O)CCC(=O)OCC(=O)c2ccc(Oc3ccc([N+](=O)[O-])cc3)cc2)c1	21*	18	-34	53	-5	3
COCCn1c(C)cc(C(=O)CSc2cc(C)c3ccc(OC)cc3n2)c1C	5	6	-45	-15	-4	nt
COc1ccc(S(=O)(=O)Nc2cccc(S(=O)(=O)N3CCCCCC3)c2)cc1	14*	6	-29	nt	-6	5
O=C(C1CCCN(S(=O)(=O)c2ccccc2[N+](=O)[O-])C1)N1CCCC1 (stereo not given)	0	-4	9	nt	0	nt
O=C(CSc1nc2ccccc2s1)N/N=C/c1ccco1	1	-10	-6	29	-7	nt
Cc1[nH]n(-c2ncc(-c3ccccc3)s2)c(=O)c1C(c1ccc(Cl)cc1)C(C#N)C#N (stereo not given)	12*	35*	0	nt	2	5
CC(C)C[C@H](NC(=O)c1[nH]cnc1C(=O)N[C@H](C)c1ccccc1)C(=O)OCc1ccccc1	12*	nt	nt	nt	0	4
COCCNC(=O)c1c(N)n(-c2ccccc2)c2nc3ccccc3nc12	15*	-3	-25	22	1	3
O=C(Nc1ccccc1)C1=C[C@@H](C2CCCCC2)C[C@@H](OCc2ccc(CO)cc2)O1	12*	nt	nt	nt	-5	5
COc1ccc2[nH]c3c(=O)n4c(nc3c2c1)SCC4	3	nt	nt	nt	-5	nt
CCOC(=O)c1c(NC(=O)CSc2nc3ccccc3c(=O)n2-c2ccccc2)sc(C(C)=O)c1C	4	9	-52	-163	3	nt
Cc1ccc(-c2noc(/C=C/c3ccccc3)n2)cc1	3	-3	-31	-20	-2	nt
Cc1cc(Br)ccc1SCC(=O)OCC(=O)Nc1ncc(C(F)(F)F)cc1Cl	4	2	-30	37	0	nt
CC(C)C[C@H](NC(=O)c1nc[nH]c1C(=O)NC(c1ccccc1)c1ccccc1)C(=O)OCc1ccccc1	6	nt	nt	nt	-3	nt
CCc1nnc(NC(=O)CSc2nnc3c4ccccc4n(C)c3n2)s1	2	2	-39	-33	1	nt
CCc1sc(C(=O)Nc2cc(Cl)ccc2N2CCCCC2)cc1C	14*	-9	-23	nt	1	4
O=C(NCCOc1ccccc1)c1cc(C(=O)NCCOc2ccccc2)cc([N+](=O)[O-])c1	14*	0	-67	17	-1	3
COc1ccc(C(=O)/C=C/Nc2ccc(S(=O)(=O)Nc3onc(C)c3C)cc2)cc1	13*	5	-22	30	-4	5
Cc1ccc(S(=O)(=O)N2CCOCC2)cc1C(=O)Nc1nc2ccccc2[nH]1	0	4	-9	nt	-7	nt
CC(=O)Nc1ccc(NC(=O)CSc2nnc(C)c(=O)[nH]2)cc1	2	nt	nt	nt	-5	nt
COc1cc(/C=N/N=C2/SCC(=O)N2c2ccc(O)cc2)ccc1O	3	nt	nt	-20	0	nt
O=C(NCCOc1ccccc1)c1ccccc1[N+](=O)[O-]	-1	nt	nt	-456	5	nt
CCN(CC)S(=O)(=O)c1cccc(NC(=O)CCSc2ccc(Cl)cc2)c1	14*	5	-14	-43	-1	1
COc1cccc(CN(Cc2ccco2)S(=O)(=O)c2ccc(S(=O)(=O)NCc3ccccc3)cc2)c1OC	14*	nt	-44	-38	-6	4
SMILES	RAM inhibit	Yeast lifespan up	Yeast growth inh	INS promoter inh	Efa HMGR inh	RAM efflux-def
C=CCN1C(=O)/C(=C\c2cc(Br)c(OCc3ccccn3)c(OC)c2)SC1=S	19*	nt	nt	nt	-6	2
COc1ccc(/C=C2\SC(=O)N(CCC(=O)Nc3ccccc3)C2=O)cc1OC	13*	-2	-39	4	-1	2
CCN(Cc1ccccc1)S(=O)(=O)c1ccc(S(=O)(=O)N(Cc2cccc(OC)c2)CC2CCCO2)cc1 (stereo not given)	16*	-1	-51	-22	1	6
O=C(CN1C(=O)CCC1=O)Nc1cccc(NC(=O)CN2C(=O)CCC2=O)c1	1	nt	nt	nt	-3	nt
O=C(Nc1ccc(Oc2ccc3ccccc3c2)cc1)c1ccco1	15*	-23	-23	nt	-4	4
CN(C(=O)Nc1cnc2ccccc2c1)c1ccccc1	1	nt	nt	nt	-9	nt
COc1ccc(C(=O)/C=C/c2ccc(O)cc2)cc1	-1	nt	nt	nt	-2	nt
CC(/C=C1\SC(=S)N(C(C(=O)O)C(C)C)C1=O)=C\c1ccccc1 (stereo not given)	18*	nt	nt	14	1	4
O=C(COC(=O)c1ccccc1C(=O)c1ccccc1)Nc1ccc(SC(F)F)cc1	13*	4	-26	19	-2	3
COc1ccc(Nc2nc3c(C)cccc3cc2C#N)c(OC)c1	12*	7	-36	8	-4	5
CCOc1ccccc1NC(=O)NC(=O)N(C)S(=O)(=O)c1ccc(C)cc1	2	nt	nt	-45	0	nt
CC(C)=CCc1c(O)c(CC=C(C)C)c2c(c1O)C(=O)CC(c1ccc(O)cc1)O2 (stereo not given)	13*	nt	nt	nt	2	5
O=C(CCl)Nc1nc(-c2ccco2)c(-c2ccco2)s1	1	-4	39	35	2	nt
Cc1cc(Br)ccc1OCC(=O)N1CCCCCC1	21*	-6	-7	21	-1	1
Cc1ccc(NC(=O)COC(=O)/C=C/c2c(C)nn(-c3ccc(F)cc3)c2Cl)cc1F	5	4	-33	nt	-3	nt
Cn1nc(C(F)(F)F)c(/C=N/OC(=O)c2ccccc2)c1SCc1ccccc1Cl	12*	6	-28	12	-6	2
CCCCCc1c(C)nc(N2CCc3ccccc3C2)[nH]c1=O	3	-1	-64	-72	-3	nt
CCc1nnc(NS(=O)(=O)c2ccc(NC(=S)NC(=O)/C=C/c3ccc(C(C)C)cc3)cc2)s1	1	-11	-41	-31	1	nt
CCOc1ccc2c(c1)c(N=O)c(O)n2C	2	4	-46	-87	1	nt
CC1=C(C(=O)OCc2ccccc2)C(c2ccc([N+](=O)[O-])cc2)NC(=O)N1CCCCCC(=O)O (stereo not given)	14*	10	-33	20	-8	5
COc1ccc(Cc2nnc(NC(=O)C(C)(C)C)s2)cc1	-1	nt	nt	nt	-2	nt
COc1ccc(Nc2ncccc2C(=O)Nc2ccccc2)cc1	1	-16	-49	50	2	nt
O=C(Nc1ccccc1-c1nnc(SCc2ccccc2Cl)o1)c1ccccc1	12*	-6	-16	12	-5	3
Cc1ccc(NC(=O)C(=O)NCCOc2ccc(Cl)cc2)c(C)c1	8	6	-29	30	-4	nt
Cc1ccc(COC(=O)c2nn(C)c(=O)c3ccccc23)cc1	3	nt	nt	-58	-4	nt
Cc1cc([N+](=O)[O-])nn1CCCC(=O)N1CCN(c2ccccc2)CC1	1	-6	-14	28	-6	nt
